Assay results as given in the RNAGym collection of RNA variant scans (doi:10.1038/nmeth.2970).

B1: NELF-E aptamer (parent)
chain: CCCAACGACUGCCGAGCGAGAUUACGCUUGAGCGCCCCACUGAGGAUGCCCACGGGCGAUUGGGGCACGG

Variants of: B1
Assay: HiTS-RAP
Details: with NELF-E (Drosophila)
Summary of the method: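 Aptamer DNA templates bearing a T7 promoter and a ter site were sequenced on an Illumina GAIIx flowcell. T7 RNA polymerase then transcribed them in situ, and GST-Tus halted transcription over 30 minutes at 37°C. After a 30-minute room-temperature equilibration with NELF-E-mOrange at 0.064 to 1000 nM in HEPES binding buffer, clusters were imaged, using only the first binding curve. Intensities normalised to sequencing intensity were averaged per sequence and fitted with weighted Hill fits to give Kd, retaining only fits whose variance stayed under 1,000,000.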

Variant | Kd
CCCAACGGCUGCCGAGCGAGAUGACGCUUGAGCGCCCCACUGAGGAUGCCCACGGGCGAUUGGGGCACGG [A8G U23G] | 5.8 nM
CCCAACGGCUGCCGAGCGAGAUUACGCGUGAGCGCCCCACUGAGGAUGCCCACGGGCGAUUGGGGCACGG [A8G U28G] | 6.24 nM
CCCCACGACUGCCGAGCGAGAGUACGCUUGAGCGCCCCACUGAGGAUGCCCACGGGCGAUUGGGGCACGG [A4C U22G] | 6.04 nM
CCCAACGACUGCCGAGUGAGAUGACGCUUGAGCGCCCCACUGAGGAUGCCCACGGGCGAUUGGGGCACGG [C17U U23G] | 4.95 nM
CCCAACGACUGCCGAGCGCGAUUACGCUUGAGCGCCCCACUGAGGAUGCCCACGGGCGAUUGGGGCACGG [A19C] | 4.44 nM
CCCAACGACUGCCGAGCGAGAUUACGCUUGAGCGCCCCACUGAGGAUGCCAACGGGCGAUUGGGGCACGG [C51A] | 8.65 nM
CCCAACUACUGCCGAGCGAGAUUACGCUUGAGCGCCCCACUGAGGAUGCCCACGUGCGAUUGGGGCACGG [G7U G55U] | 6.97 nM
CCCAACGAGUGCCGAGCGAGAUUACUCUUGAGCGCCCCACUGAGGAUGCCCACGGGCGAUUGGGGCACGG [C9G G26U] | 8.09 nM
CCCAACUACUGCCGAGCGAGAUUACGCUUGAGCGACCCACUGAGGAUGCCCACGGGCGAUUGGGGCACGG [G7U C35A] | 8.62 nM
CCCAACGACUGCGGAGCGAGAUUACGCUUGAGCGCCCCACUGAGGAUGCCCACGGGCGAUUGGGUCACGG [C13G G65U] | 6.4 nM
CCCAACGACUGUCGAGCGAGAUUACGCUUGGGCGCCCCACUGAGGAUGCCCACGGGCGAUUGGGGCACGG [C12U A31G] | 6.76 nM
CCCAACGACUGCCGAGCGAGAUUACGCUUGGGCGCCCCACUGAGGAUGCCUACGGGCGAUUGGGGCACGG [A31G C51U] | 7.88 nM
CCCAACGACUGCCGAGCGAGAGUACGCUUGGGCGCCCCACUGAGGAUGCCCACGGGCGAUUGGGGCACGG [U22G A31G] | 6.63 nM
CCCAACGACUGCCGAGCGAGAUUGCGCUUGAGCGCCCCACUGAGGAUGCUCACGGGCGAUUGGGGCACGG [A24G C50U] | 9.69 nM
CCCAACGAGUGCCGAGCGAGAUUACGCUUGAGCGCCCCGCUGAGGAUGCCCACGGGCGAUUGGGGCACGG [C9G A39G] | 9.62 nM
CCCAACGACUGCCGAGCGAGAUUACGCUUGAGCGCCCCACUGAGGAAGCCCACGGGCGAUUGGGGCUCGG [U47A A67U] | 10.5 nM
CCCAACGACUGCCGAGCGAGAUUACGCUUGUGCGCCCCACGGAGGAUGCCCACGGGCGAUUGGGGCACGG [A31U U41G] | 7.78 nM
CCCAACGACUGCGGAGCGAGAUUACGCUUGUGCGCCCCACUGAGGAUGCCCACGGGCGAUUGGGGCACGG [C13G A31U] | 5.78 nM
CCCAACGACUGCCGAGCGUGAUGACGCUUGAGCGCCCCACUGAGGAUGCCCACGGGCGAUUGGGGCACGG [A19U U23G] | 6.66 nM

Variant | Kd
CCCUACGACUGCCGAGCGAGAUUACGCUUGAGCGCCCCACUGAGGAUGCCCUCGGGCGAUUGGGGCACGG [A4U A52U] | 20.1 nM
CCCAGCGACUGCCGAGCGAGAUUACGCUUGAGCGCCCCACUGAGGAUGCCCACGGGCGAUUGGGGCACGG [A5G] | 5.54 nM
CCCAACGACUGCCUAGCGAGAUUACGCUUGAGCGCCCCACUGAGGAUGCCCUCGGGCGAUUGGGGCACGG [G14U A52U] | 15.8 nM
CCCAACGACUGCCAAGCGAGAUUACGCUUGAGCGCCCCUCUGAGGAUGCCCACGGGCGAUUGGGGCACGG [G14A A39U] | 31 nM
CCCAACGACGGCCGAGCGAGAUUACGCUUGAGCGCCCAACUGAGGAUGCCCACGGGCGAUUGGGGCACGG [U10G C38A] | 39.8 nM
CCCAACGAGUGCCGAGCGAGAUUACGCGUGAGCGCCCCACUGAGGAUGCCCACGGGCGAUUGGGGCACGG [C9G U28G] | 6.8 nM
CCCAACGACUGCCGAGCGAGAUUACGCUUGAGCGCCCCACUGAGGAUGCCCACAAGCGAUUGGGGCACGG [G54A G55A] | 26.2 nM
CCCAGCGACUGCCGAGCGAGAUUACGCUUGAGCGCCCCACUGAGGAUGCCCACGGGCGACUGGGGCACGG [A5G U60C] | 11.3 nM
CCCAACGACUGCCGAGCGGGAUUACGCUUGAGCGCCCCACUGAGGAUGCCCUCGGGCGAUUGGGGCACGG [A19G A52U] | 19.5 nM
CCCAAAGACUGCCGAGGGAGAUUACGCUUGAGCGCCCCACUGAGGAUGCCCACGGGCGAUUGGGGCACGG [C6A C17G] | 7.95 nM
CCCAACGACUGUCGAGCGAGAUUACGCUUGAGCACCCCACUGAGGAUGCCCACGGGCGAUUGGGGCACGG [C12U G34A] | 5.3 nM
CCCACGGACUGCCGAGCGAGAUUACGCUUGAGCGCCCCACUGAGGAUGCCCACGGGCGAUUGGGGCACGG [A5C C6G] | 5.97 nM
CCCAACGACUGCCGAGCGAGAUUACGCUGGAGCGCCCCACUGGGGAUGCCCACGGGCGAUUGGGGCACGG [U29G A43G] | 14 nM
CCCAACGACUGCCGAGCGAGAUUACGCUUGAGCGCCCCACGGAGGAUGCCCACGGGCGAUUGGCGCACGG [U41G G64C] | 7.1 nM
CCCGACGACUGCCGAGCGAGAUUACGCUUAAGCGCCCCACUGAGGAUGCCCACGGGCGAUUGGGGCACGG [A4G G30A] | 4.89 nM
CCCAACGACUGCCGAGCGAGAUUACGCUUGAGCGCCCCACUGAGGAUGCCCACGGGCGAAUGGGGCACGG [U60A] | 9.5 nM
CCCAACGGCUGCCGAGCGAGAUUACGCUUGAGCGCCCCACUGAGGAUGCCCACGGGCGAUAGGGGCACGG [A8G U61A] | 29.3 nM
CCCAACUACUGCCGAGCGAGAUUACGCUUGAGUGCCCCACUGAGGAUGCCCACGGGCGAUUGGGGCACGG [G7U C33U] | 6.35 nM
CCCAACGACGGCCGAGCGAGAUUACGUUUGAGCGCCCCACUGAGGAUGCCCACGGGCGAUUGGGGCACGG [U10G C27U] | 3.87 nM
